From ChEMBL document CHEMBL5712920, “The histone methyltransferase inhibitor A-366 enhances hemoglobin expression in erythroleukemia cells upon co-exposure with chemical inducers in culture” (J Biol Res (Thessalon), 2021)

Key:
[1] = biological target: N-lysine methyltransferase SMYD2 (Mus musculus) (UniProt Q8R5A0); assay: Inhibition of SMYD2 in HMBA-stiumulated mouse FLC clone 745 cells assessed as increase in erythroid differentiation at IC50 concentration measured after 72 hrs by benzidine-H2O2 based assay (reference value: 69.6%); type: cell-based
[2] = Cytotoxicity against mouse FLC clone 745 cells assessed as reduction in cell viability measured after 48 hrs by Neubauer chamber based microscopic analysis; type: toxicity
[3] = Cytotoxicity against HMBA-stiumulated mouse FLC clone 745 cells assessed as cell viability measured after 48 hrs by Neubauer chamber based microscopic analysis (reference value: 50.563%); type: toxicity; details: HMBA-stimulated FLC clone 745 cells, read-out: Activity
[4] = biological target: N-lysine methyltransferase SMYD2 (Mus musculus) (UniProt Q8R5A0); assay: Inhibition of SMYD2 in HMBA-stiumulated mouse FLC clone 745 cells assessed as increase in erythroid differentiation at IC50 concentration measured after 96 hrs by benzidine-H2O2 based assay (reference value: 79.45%); type: cell-based
[5] = Inhibition of G9a/GLP in HMBA-stiumulated mouse FLC clone 745 cells assessed as increase in erythroid differentiation at IC50 concentration measured after 96 hrs by benzidine-H2O2 based assay (reference value: 79.45%); details: condition erythroleukemia
[6] = Inhibition of G9a/GLP in HMBA-stiumulated mouse FLC clone 745 cells assessed as increase in erythroid differentiation at IC50 concentration measured after 72 hrs by benzidine-H2O2 based assay (reference value: 69.6%); details: condition erythroleukemia
[7] = test system: FLC clone 745; assay: Cytotoxicity against mouse FLC clone 745 cells assessed as reduction in cell viability at IC50 concentration measured up to 96 hrs by Neubauer chamber based microscopic analysis; type: toxicity; details: flc clone 745, 96 h
Method in brief: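 MEL-745 cells treated continuously with compound at its previously determined 48 h IC50, without inducer, for up to 96 h. Total cell number counted daily in a Neubauer chamber. Final DMSO ≤0.2% v/v.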

[8] = biological target: Histone-lysine N-methyltransferase KMT5B (Mus musculus) (UniProt Q3U8K7); assay: Inhibition of SUV420H1 in HMBA-stiumulated mouse FLC clone 745 cells assessed as increase in erythroid differentiation at IC50 concentration measured after 96 hrs by benzidine-H2O2 based assay (reference value: 79.45%); type: cell-based
[9] = biological target: Histone-lysine N-methyltransferase KMT5B (Mus musculus) (UniProt Q3U8K7); assay: Inhibition of SUV420H1 in HMBA-stiumulated mouse FLC clone 745 cells assessed as increase in erythroid differentiation at IC50 concentration measured after 72 hrs by benzidine-H2O2 based assay (reference value: 69.6%); type: cell-based
[10] = biological target: Histone-lysine N-methyltransferase, H3 lysine-79 specific (Mus musculus) (UniProt F7CVL0); assay: Inhibition of DOT1L in HMBA-stiumulated mouse FLC clone 745 cells assessed as increase in erythroid differentiation at IC50 concentration measured after 96 hrs by benzidine-H2O2 based assay (reference value: 79.45%); type: cell-based
[11] = biological target: Histone-lysine N-methyltransferase, H3 lysine-79 specific (Mus musculus) (UniProt F7CVL0); assay: Inhibition of DOT1L in HMBA-stiumulated mouse FLC clone 745 cells assessed as increase in erythroid differentiation at IC50 concentration measured after 72 hrs by benzidine-H2O2 based assay (reference value: 69.6%); type: cell-based
[12] = biological target: Histone-lysine N-methyltransferase EZH2 (Mus musculus) (UniProt Q61188); assay: Inhibition of EZH2 in HMBA-stiumulated mouse FLC clone 745 cells assessed as increase in erythroid differentiation at IC50 concentration measured after 72 hrs by benzidine-H2O2 based assay (reference value: 69.6%); type: cell-based
[13] = biological target: Histone-lysine N-methyltransferase EZH2 (Mus musculus) (UniProt Q61188); assay: Inhibition of EZH2 in HMBA-stiumulated mouse FLC clone 745 cells assessed as increase in erythroid differentiation at IC50 concentration measured after 96 hrs by benzidine-H2O2 based assay (reference value: 79.45%); type: cell-based
[14] = biological target: Protein arginine N-methyltransferase 3 (Mus musculus) (UniProt Q922H1); assay: Inhibition of PRMT3 in HMBA-stiumulated mouse FLC clone 745 cells assessed as increase in erythroid differentiation at IC50 concentration measured after 72 hrs by benzidine-H2O2 based assay (reference value: 69.6%); type: cell-based
[15] = biological target: Protein arginine N-methyltransferase 3 (Mus musculus) (UniProt Q922H1); assay: Inhibition of PRMT3 in HMBA-stiumulated mouse FLC clone 745 cells assessed as increase in erythroid differentiation at IC50 concentration measured after 96 hrs by benzidine-H2O2 based assay (reference value: 79.45%); type: cell-based

Chain of N-lysine methyltransferase SMYD2 (Mus musculus) (Q8R5A0 whole entry): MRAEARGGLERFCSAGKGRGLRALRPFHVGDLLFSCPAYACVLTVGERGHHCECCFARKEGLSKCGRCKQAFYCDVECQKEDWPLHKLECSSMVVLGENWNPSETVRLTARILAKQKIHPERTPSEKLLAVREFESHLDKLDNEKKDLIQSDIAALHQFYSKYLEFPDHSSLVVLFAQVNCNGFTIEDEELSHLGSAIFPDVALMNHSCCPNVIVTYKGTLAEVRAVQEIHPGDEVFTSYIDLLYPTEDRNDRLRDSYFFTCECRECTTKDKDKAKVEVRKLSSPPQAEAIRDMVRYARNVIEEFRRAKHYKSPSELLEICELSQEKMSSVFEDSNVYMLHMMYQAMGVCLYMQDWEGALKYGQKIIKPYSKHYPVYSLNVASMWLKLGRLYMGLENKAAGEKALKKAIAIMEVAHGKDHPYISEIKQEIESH
Chain of Histone-lysine N-methyltransferase EZH2 (Mus musculus) (Q61188 whole entry): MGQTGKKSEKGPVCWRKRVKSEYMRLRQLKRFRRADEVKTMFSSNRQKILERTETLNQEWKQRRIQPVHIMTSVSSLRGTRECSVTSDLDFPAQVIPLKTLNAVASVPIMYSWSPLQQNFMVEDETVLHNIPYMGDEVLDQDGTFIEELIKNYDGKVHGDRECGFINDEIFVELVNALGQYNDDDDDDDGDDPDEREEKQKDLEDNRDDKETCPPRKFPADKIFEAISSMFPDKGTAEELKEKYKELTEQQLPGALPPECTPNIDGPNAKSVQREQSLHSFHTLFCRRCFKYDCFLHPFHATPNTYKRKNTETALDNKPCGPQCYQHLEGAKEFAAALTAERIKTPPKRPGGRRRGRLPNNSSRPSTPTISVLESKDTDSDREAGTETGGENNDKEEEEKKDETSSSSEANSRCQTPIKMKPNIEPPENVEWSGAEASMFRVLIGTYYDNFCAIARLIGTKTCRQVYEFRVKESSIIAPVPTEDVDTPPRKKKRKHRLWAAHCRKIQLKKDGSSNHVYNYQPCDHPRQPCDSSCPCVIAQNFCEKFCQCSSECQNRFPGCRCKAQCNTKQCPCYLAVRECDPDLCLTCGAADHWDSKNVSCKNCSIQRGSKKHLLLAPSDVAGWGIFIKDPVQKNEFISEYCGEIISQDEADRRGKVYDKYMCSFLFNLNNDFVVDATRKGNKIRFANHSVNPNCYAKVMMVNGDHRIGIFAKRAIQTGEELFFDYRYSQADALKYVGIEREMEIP
Chain of Protein arginine N-methyltransferase 3 (Mus musculus) (Q922H1 whole entry): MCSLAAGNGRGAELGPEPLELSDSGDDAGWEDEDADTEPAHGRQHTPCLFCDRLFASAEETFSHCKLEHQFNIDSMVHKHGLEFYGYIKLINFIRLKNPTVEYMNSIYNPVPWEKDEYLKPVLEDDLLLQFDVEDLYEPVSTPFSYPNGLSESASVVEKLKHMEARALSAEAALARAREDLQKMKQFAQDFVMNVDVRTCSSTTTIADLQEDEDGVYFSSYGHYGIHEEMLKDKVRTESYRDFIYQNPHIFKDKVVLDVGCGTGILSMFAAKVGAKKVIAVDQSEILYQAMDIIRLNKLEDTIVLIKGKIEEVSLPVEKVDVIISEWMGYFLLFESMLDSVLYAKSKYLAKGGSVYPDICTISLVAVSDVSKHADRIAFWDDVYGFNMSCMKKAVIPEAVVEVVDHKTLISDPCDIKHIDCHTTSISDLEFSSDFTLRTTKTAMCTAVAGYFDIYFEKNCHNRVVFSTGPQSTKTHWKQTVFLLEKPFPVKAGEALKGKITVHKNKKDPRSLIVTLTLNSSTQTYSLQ
Chain of Histone-lysine N-methyltransferase, H3 lysine-79 specific (Mus musculus) (F7CVL0 as listed by the source): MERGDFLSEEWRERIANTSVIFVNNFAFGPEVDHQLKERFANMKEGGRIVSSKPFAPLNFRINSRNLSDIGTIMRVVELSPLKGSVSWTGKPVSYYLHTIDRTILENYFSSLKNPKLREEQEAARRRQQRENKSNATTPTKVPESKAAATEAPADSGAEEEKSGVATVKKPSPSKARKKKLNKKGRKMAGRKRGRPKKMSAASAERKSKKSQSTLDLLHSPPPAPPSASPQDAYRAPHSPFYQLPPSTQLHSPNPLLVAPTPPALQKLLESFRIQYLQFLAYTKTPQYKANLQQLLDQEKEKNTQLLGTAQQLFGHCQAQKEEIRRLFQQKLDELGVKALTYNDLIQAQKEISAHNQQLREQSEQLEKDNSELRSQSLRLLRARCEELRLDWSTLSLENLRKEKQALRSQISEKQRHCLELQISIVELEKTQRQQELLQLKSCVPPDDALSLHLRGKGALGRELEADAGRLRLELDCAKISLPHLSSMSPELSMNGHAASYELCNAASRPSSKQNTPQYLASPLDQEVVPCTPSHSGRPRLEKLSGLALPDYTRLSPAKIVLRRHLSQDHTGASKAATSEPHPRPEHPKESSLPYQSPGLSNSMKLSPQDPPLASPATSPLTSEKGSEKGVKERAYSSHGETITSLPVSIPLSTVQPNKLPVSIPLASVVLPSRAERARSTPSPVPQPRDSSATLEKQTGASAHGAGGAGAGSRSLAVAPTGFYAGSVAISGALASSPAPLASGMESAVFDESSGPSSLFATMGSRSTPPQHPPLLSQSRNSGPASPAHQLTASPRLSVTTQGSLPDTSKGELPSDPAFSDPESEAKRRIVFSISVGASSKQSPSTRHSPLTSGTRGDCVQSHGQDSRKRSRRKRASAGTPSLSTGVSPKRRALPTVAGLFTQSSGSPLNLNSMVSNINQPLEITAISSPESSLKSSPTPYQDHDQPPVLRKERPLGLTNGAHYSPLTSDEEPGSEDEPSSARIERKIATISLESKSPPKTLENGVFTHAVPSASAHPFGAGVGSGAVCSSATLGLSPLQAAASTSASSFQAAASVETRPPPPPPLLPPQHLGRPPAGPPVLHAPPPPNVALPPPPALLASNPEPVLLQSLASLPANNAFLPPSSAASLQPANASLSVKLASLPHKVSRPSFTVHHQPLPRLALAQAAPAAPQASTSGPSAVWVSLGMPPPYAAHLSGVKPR
Chain of Histone-lysine N-methyltransferase KMT5B (Mus musculus) (Q3U8K7 whole entry): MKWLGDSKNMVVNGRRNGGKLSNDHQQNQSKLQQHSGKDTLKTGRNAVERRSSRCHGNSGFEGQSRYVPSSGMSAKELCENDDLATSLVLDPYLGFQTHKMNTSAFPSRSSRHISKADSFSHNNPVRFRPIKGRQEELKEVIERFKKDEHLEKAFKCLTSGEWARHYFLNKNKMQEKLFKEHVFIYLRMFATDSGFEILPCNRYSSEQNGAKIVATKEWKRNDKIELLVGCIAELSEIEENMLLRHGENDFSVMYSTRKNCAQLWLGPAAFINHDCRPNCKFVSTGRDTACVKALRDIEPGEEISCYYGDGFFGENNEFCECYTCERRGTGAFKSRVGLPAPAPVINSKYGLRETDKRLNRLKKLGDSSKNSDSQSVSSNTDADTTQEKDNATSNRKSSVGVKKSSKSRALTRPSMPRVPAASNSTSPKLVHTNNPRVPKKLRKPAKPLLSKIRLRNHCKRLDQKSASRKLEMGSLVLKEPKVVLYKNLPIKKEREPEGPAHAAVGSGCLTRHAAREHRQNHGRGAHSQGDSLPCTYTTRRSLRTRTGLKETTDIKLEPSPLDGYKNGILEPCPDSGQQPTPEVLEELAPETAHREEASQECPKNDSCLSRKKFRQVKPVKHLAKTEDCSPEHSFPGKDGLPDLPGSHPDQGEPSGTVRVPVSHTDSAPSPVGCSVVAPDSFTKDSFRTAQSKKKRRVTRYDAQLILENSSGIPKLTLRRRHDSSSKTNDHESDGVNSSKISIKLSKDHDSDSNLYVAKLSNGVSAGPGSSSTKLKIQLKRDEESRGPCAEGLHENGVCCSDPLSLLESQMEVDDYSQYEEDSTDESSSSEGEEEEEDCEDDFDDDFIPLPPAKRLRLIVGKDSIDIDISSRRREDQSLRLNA

SMILES | IC50 at 48 h [2] | viability at 48 h [3] | also measured
CCN(C(=O)CO)[C@H]1CN(/C(=N\C#N)Nc2cccc(OC(F)F)c2)N=C1c1ccc(Cl)c(Cl)c1 | 4.7 µM | 22.8% | inhibition [1]: 12.7%; inhibition [4]: 22.6%
COc1cc2c(NC3CCN(C(C)C)CC3)nc(N3CCC(F)(F)CC3)nc2cc1OCCCN1CCCC1 | 1.6 µM | 4.2% | inhibition (INH) [5]: <1%; inhibition (INH) [6]: <1%; Activity [7]: Toxic
COc1cc2c(NC3CCN(C(C)C)CC3)nc(C3CCCCC3)nc2cc1OCCCN1CCCC1 | 0.44 µM | 7.56% | inhibition (INH) [5]: <1%; inhibition (INH) [6]: <1%; Activity [7]: Toxic
Cc1cn(CCN2CCN(c3ccccc3-c3cc(C#N)cc(C(=O)NCCCN4CCCC4)c3)CC2)c2ccccc12 | 0.68 µM | 16.6% | inhibition [1]: 1.3%; inhibition [4]: 9%
O=C([C@@H](Cc1cccc(C(F)(F)F)c1)NS(=O)(=O)c1cc(F)c2c(c1)CCNC2)N1CCCC1 | 20 µM | 18.7% | –
Clc1cc2c(NC3CCCC3)nnc(-c3ccncc3)c2cc1Cl | 20 µM | 27.2% | inhibition [8]: 19%; inhibition [9]: < 1%
CC(C)N(CCCNC(=O)Nc1ccc(C(C)(C)C)cc1)C[C@H]1O[C@@H](n2cc(Br)c3c(N)ncnc32)[C@H](O)[C@@H]1O | 2.3 µM | 23.9% | inhibition [10]: 6.64%; inhibition [11]: 4.3%
CCCc1cc(C)[nH]c(=O)c1CNC(=O)c1cc(-c2ccnc(N3CCN(C)CC3)c2)cc2c1cnn2C(C)C | 2.2 µM | 20.6% | inhibition [12]: < 1%; inhibition [13]: < 1%
CCc1cc(C)[nH]c(=O)c1CNC(=O)c1cc(-c2ccc(N3CCN(C(C)C)CC3)nc2)cc2c1cnn2C(C)C | 3.2 µM | 6.96% | inhibition [12]: < 1%; inhibition [13]: < 1%
O=C(NCC(=O)N1CCCC1)Nc1ccc2cnccc2c1 | 11 µM | 31.6% | inhibition [14]: 18.9%; inhibition [15]: 47.7%
CN1CCN(c2ccc(-c3cccc(CN4CCOCC4)c3)cc2NC(=O)c2c[nH]c(=O)cc2C(F)(F)F)CC1 | – | 7.57% | Activity [7]: Toxic
